From ChEMBL document CHEMBL5055627 (J Med Chem, 2021)
≈ marks a conversion by molar mass, not a printed value. Calls of active or inactive are those of the source. The calls are words filed in the database; no cut-off is given here.

How the values were obtained:
[1] = biological target: T1, 20S immunoproteasome beta-1i subunit (Homo sapiens, UniProt P28065); assay: Inhibition of human 20S immunoproteasome beta-1i subunit at 100 uM using Z-LLE-AMC as substrate measured over 1.5 to 2 hrs by plate reader assay relative to control; conditions: probe Z-LLE-AMC, time 1.5-2 hrs
T1 sequence (P28065 whole entry): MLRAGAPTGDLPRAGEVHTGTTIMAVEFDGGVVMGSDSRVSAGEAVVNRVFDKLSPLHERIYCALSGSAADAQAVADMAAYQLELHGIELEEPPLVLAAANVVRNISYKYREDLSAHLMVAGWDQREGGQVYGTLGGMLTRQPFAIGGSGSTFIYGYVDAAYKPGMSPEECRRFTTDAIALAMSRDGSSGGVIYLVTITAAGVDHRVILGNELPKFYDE
Outline: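 Human c-20S β1c or i-20S β1i, activated with 0.02% SDS, with 50 μM Z-LLE-AMC in 20 mM HEPES, 0.5 mM EDTA, pH 7.5. AMC fluorescence (ex 360/em 460 nm) recorded over 1.5–2 h.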

[2] = biological target: T2, Proteasome Macropain subunit MB1 (Homo sapiens, UniProt P28074); assay: Inhibition of human 20S constitutive proteasome beta-5c subunit using Suc-LLVY-AMC as substrate measured over 1.5 to 2 hrs by plate reader assay
T2 sequence (P28074 whole entry): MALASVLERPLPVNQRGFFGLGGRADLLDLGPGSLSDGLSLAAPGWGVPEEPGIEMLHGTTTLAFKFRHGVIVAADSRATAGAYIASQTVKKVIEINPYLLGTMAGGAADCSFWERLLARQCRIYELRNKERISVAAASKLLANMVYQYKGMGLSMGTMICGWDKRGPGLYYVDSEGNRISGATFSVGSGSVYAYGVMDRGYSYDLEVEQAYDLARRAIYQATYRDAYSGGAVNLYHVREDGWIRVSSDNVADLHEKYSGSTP
Outline: (§1)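 Human c-20S (from red blood cells; β5c 0.2 nM final) or i-20S (from PBMC; β5i 0.4 nM final), activated with 0.02% SDS. Buffer 20 mM HEPES, 0.5 mM EDTA, pH 7.5; 3-fold compound series from 100 μM.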

[3] = biological target: T3, 20S immunoproteasome beta-2i subunit (Homo sapiens, UniProt P40306); assay: Inhibition of human 20S immunoproteasome beta-2i subunit at 100 uM using Z-VLR-AMC as substrate measured over 1.5 to 2 hrs by plate reader assay relative to control; conditions: probe Z-VLR-AMC, time 1.5-2 hrs
T3 sequence (P40306 whole entry): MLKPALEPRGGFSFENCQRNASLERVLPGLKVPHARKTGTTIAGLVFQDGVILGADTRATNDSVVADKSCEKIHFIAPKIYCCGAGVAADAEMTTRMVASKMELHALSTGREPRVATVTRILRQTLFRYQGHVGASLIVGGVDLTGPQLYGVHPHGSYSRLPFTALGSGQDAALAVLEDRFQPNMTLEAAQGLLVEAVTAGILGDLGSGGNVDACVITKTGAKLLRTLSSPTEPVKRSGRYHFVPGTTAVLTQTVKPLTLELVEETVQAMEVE
Outline: (§2)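 Human c-20S β2c or i-20S β2i, activated with 6 nM PA28α, with 50 μM Z-VLR-AMC in 20 mM HEPES, 0.5 mM EDTA, pH 7.5. Compounds in 3-fold series from 100 μM.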

[4] = biological target: T4, Proteasome subunit beta type-8 (Homo sapiens, UniProt P28062); assay: Inhibition of human 20S immunoproteasome beta-5i subunit using Suc-LLVY-AMC as substrate measured over 1.5 to 2 hrs by plate reader assay; outline: as §1
T4 sequence (P28062 whole entry): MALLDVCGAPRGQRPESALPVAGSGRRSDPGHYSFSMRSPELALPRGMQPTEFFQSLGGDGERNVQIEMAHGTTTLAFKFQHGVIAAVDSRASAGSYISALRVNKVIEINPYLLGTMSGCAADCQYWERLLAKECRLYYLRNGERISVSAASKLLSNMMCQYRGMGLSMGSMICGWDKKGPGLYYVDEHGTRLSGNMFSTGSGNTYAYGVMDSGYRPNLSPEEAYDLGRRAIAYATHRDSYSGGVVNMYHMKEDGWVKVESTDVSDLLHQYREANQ

[5] = system: Mycobacterium tuberculosis; assay: Inhibition of intracellular 20S proteasome activity in Mycobacterium tuberculosis assessed as accumulation of pupylated protein at 50 uM incubated for 48 hrs; type: cell-based
Outline: (§3)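 Mtb CDC1551 dop::MycoMarT7 expressing Pup-GGE (no depupylation) treated 48 h with compound at 1, 3 or 10 μM, or carfilzomib at 50 μM. Pupylated proteins detected by anti-Pup immunoblot, with anti-PrcB as loading control.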

[6] = biological target: T5, Proteasome subunit beta type-10 (Homo sapiens, UniProt P40306); assay: Inhibition of human 20S immunoproteasome beta-2i subunit using Z-VLR-AMC as substrate measured over 1.5 to 2 hrs by plate reader assay; outline: as §2
T5 sequence (P40306 whole entry): T3 sequence (P40306 whole entry)

[7] = system: Mycobacterium tuberculosis; assay: Inhibition of intracellular 20S proteasome activity in Mycobacterium tuberculosis MHD1441 expressing Pup-GFP assessed as Pup-GFP accumulation measured after 4 days by fluorescence assay; type: cell-based; conditions: dose 0.1-33 µM, time 4.0 day
Outline: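 Mtb H37Rv carrying pSCK1 (produces Pup-GFP), adjusted to OD 0.05 in 7H9. Compounds at 33, 11, 3.7, 1.2, 0.4 and 0.1 μM final, incubated 4 d at 37 °C. OD580 and fluorescence (ex 495/em 510 nm) read; RFU normalised to OD, then expressed as fold of DMSO control; ≥3 independent experiments.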

[8] = Stability in human plasma assessed as parent compound remaining incubated for 2 hrs by UPLC/MS analysis; type: ADME, cell-free; conditions: read-out: Stability
[9] = Permeability of compound by PAMPA; type: ADME
HepG2 = assay: Cytotoxicity against human HepG2 cells assessed as cell viability at 30 uM incubated for 72 hrs relative to control; type: cell-based; conditions: hepg2, 72 h
Outline: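 HepG2 cells exposed to 30 μM compound for 72 h, then viability assessed.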

[10] = Stability of human liver microsomes assessed as intrinsic clearance at 1 uM measured upto 30 mins in presence of NADPH generating system by LC/MS-MS analysis; type: ADME, Microsome; conditions: 0.5 h
Outline: (§4)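 Compound at 1 μM with human or mouse liver microsomes (0.2 mg protein/mL) in phosphate buffer pH 7.4, started with NADPH-generating system; 1% organic solvent. Incubated at 37 °C for 0, 15 and 30 min in duplicate, quenched with acetonitrile plus internal standard, analysed by LC/MS-MS. CLint = first-order k divided by protein concentration.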

[11] = Stability of mouse liver microsomes assessed as intrinsic clearance at 1 uM measured upto 30 mins in presence of NADPH generating system by LC/MS-MS analysis; type: ADME, Microsome; conditions: 0.5 h; outline: as §4
[12] = Kinetic solubility of compound in PBS at pH 6.8 incubated for 24 hrs by UPLC/MS analysis; type: physicochemical; conditions: read-out: Kinetic_solubility
[13] = system: Mycobacterium tuberculosis; assay: Inhibition of intracellular 20S proteasome activity in Mycobacterium tuberculosis assessed as accumulation of pupylated protein incubated for 48 hrs; type: cell-based; conditions: dose 1-10 µM; outline: as §3
[14] = system: Mycobacterium tuberculosis; assay: Bactericidal activity against Mycobacterium tuberculosis under nitrosative stress condition; type: functional, organism-based
Outline: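 Non-replicating Mtb Erdman held in Sauton's medium with 0.5 mM NaNO₂ at pH 5.5 to generate NO; killing measured as reported previously.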

[15] = system: Mycobacterium tuberculosis; assay: Inhibition of Mycobacterium tuberculosis 20S proteasome expressed in Escherichia coli BL21(DE3) at 10 to 30 nM using Suc-LLVY-AMC as substrate by plate reader assay; conditions: dose 10-30 nM, TDE = time-dependent effect
[16] = system: Mycobacterium tuberculosis; assay: Inhibition of Mycobacterium tuberculosis 20S proteasome expressed in Escherichia coli BL21(DE3) assessed as half life using Suc-LLVY-AMC as substrate by plate reader assay
[17] = Inhibition of Mycobacterium tuberculosis 20S proteasome expressed in Escherichia coli BL21(DE3) using Suc-LLVY-AMC as substrate by plate reader assay

Row | SMILES | inhibition at 100 µM [1] [%] | IC50 [2] [µM] | inhibition at 100 µM [3] [%] | IC50 [4] [µM] | further results
1 | O=C(N[C@H]1Cc2cccc(c2)Oc2ccc(cc2)C[C@@H](C(=O)NCc2ccccc2F)NC(=O)[C@H](CC(=O)N2CCC[C@@H]2c2ccccc2)NC1=O)c1ccccc1 | < 50 | > 100 | < 50 | > 100 | –
2 | O=C1CCCCCCCCOC[C@@H](C(=O)NCc2cccc3ccccc23)NC(=O)[C@H](CC(=O)N2CCCC2)N1 | < 50 | > 100 | < 50 | > 100 | –
3 | O=C1N[C@@H](CC(=O)N2CCCC2)C(=O)N[C@H](C(=O)NCc2cccc3ccccc23)CCCCCCCCCC1Cc1ccccc1 (stereo partly drawn) | < 50 | – | < 50 | > 100 | –
4 | CC(=O)N[C@H]1Cc2cccc(c2)Oc2ccc(cc2)C[C@@H](C(=O)NCc2ccccc2F)NC(=O)[C@H](CC(=O)N2CCC[C@@H]2c2ccccc2)NC1=O | < 50 | > 100 | < 50 | > 100 | –
5 | O=C1CCc2cccc(c2)Oc2ccc(cc2)C[C@@H](C(=O)NCc2ccccc2F)NC(=O)[C@H](CC(=O)N2CCCC2)N1 | < 50 | > 100 | < 50 | 21.1 | –
6 | CCN(CC)C(=O)C[C@H](NC(=O)CCc1ccccc1)C(=O)N[C@@H](Cc1ccc(F)cc1)C(=O)NCc1cccc2ccccc12 | – | 70 | – | 54.7 | –
7 | CC(C)C[C@H](NC(=O)[C@H](CCc1ccccc1)NC(=O)CN1CCOCC1)C(=O)N[C@@H](Cc1ccccc1)C(=O)N[C@@H](CC(C)C)C(=O)[C@@]1(C)CO1 | – | – | – | – | inhibition [5]: Active
8 | O=C1CCc2cccc(c2)OCCCC[C@@H](C(=O)NCc2ccccc2F)NC(=O)[C@H](CC(=O)N2CCC[C@@H]2C2CC2)N1 | < 50 | 0.073 | < 50 | 0.069 | IC50 [6]: 44.5 µM
9 | O=C1CCc2cccc(c2)OCCCC[C@@H](C(=O)NCc2ccccc2F)NC(=O)[C@H](CC(=O)N2CCC[C@H]2C2CC2)N1 | < 50 | 1.5 | < 50 | 0.87 | –
10 | O=C1CCCCCCCCOC[C@@H](C(=O)NCc2ccccc2F)NC(=O)[C@H](CC(=O)N2CCC[C@@H]2c2ccccc2)N1 | < 50 | > 100 | < 50 | > 100 | inhibition [7]: Dose-dependent effect; remaining at 2 h [8]: 86%; permeability [9]: 26 ×10⁻⁶ cm/s; Activity (HepG2): 91%; CLH [10]: > 768 µL/min/mg; CLH [11]: > 768 µL/min/mg
11 | O=C1CCc2cccc(c2)OCCCC[C@@H](C(=O)NCc2ccccc2F)NC(=O)[C@H](CC(=O)N2CCC[C@@H]2c2ccccc2)N1 | < 50 | > 100 | < 50 | > 100 | inhibition [7]: Dose-dependent effect; remaining at 2 h [8]: 97%; solubility kinetic at 24 h [12]: 33 µg/mL (≈ 52.5 µM); permeability [9]: 20.6 ×10⁻⁶ cm/s; Activity (HepG2): 102%; CLH [10]: > 768 µL/min/mg; CLH [11]: > 768 µL/min/mg
12 | O=C1CCCCCCCCCC[C@@H](C(=O)NCc2cccc3ccccc23)NC(=O)[C@H](CC(=O)N2CCCC2)N1 | < 50 | > 100 | < 50 | > 100 | –
13 | O=C1CCc2cccc(c2)OCCCC[C@@H](C(=O)NCc2ccccc2F)NC(=O)[C@H](CCN2CCC[C@@H]2c2ccccc2)N1 | – | 86.2 | – | 47.3 | –
14 | O=C1CCCCCCCCC[C@@H](C(=O)NCc2cccc3ccccc23)NC(=O)[C@H](CC(=O)N2CCCC2)N1 | < 50 | > 100 | < 50 | > 100 | –
15 | O=C1CCc2cccc(c2)Oc2ccc(cc2)C[C@@H](C(=O)NCc2ccccc2F)NC(=O)[C@H](CC(=O)N2CCC[C@@H]2c2ccccc2)N1 | < 50 | > 100 | < 50 | > 100 | inhibition [13]: Dose-dependent effect; Activity [14]: Dose-dependent effect; inhibition [15]: Tde; inhibition [7]: Dose-dependent effect; remaining at 2 h [8]: 94%; solubility kinetic at 24 h [12]: 1.4 µg/mL (≈ 2.11 µM); permeability [9]: 22.7 ×10⁻⁶ cm/s; Activity (HepG2): 98%; CLH [10]: > 768 µL/min/mg; CLH [11]: > 768 µL/min/mg; T1/2 [16]: 16.5 min; Ki [17]: 0.0121 µM
